Reference: ChEMBL document CHEMBL3352724, “Phenolic Glycosides from the Twigs of Salix glandulosa” (J Nat Prod, 2014)

Assays:
[1] = Cytotoxicity against human SKOV3 cells by sulforhodamine B bioassay; assay type: functional, cell-based; settings: SK-OV-3
Procedure, shortened: (§1)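 Sulforhodamine B assay on cultured human tumor cell lines A549, SK-OV-3, A498 and HCT15. Run at the Korea Research Institute of Chemical Technology.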

[2] = tested on: A549; assay: Cytotoxicity against human A549 cells by sulforhodamine B bioassay; assay type: functional, cell-based; procedure, shortened: as §1
[3] = Cytotoxicity against human HCT15 cells by sulforhodamine B bioassay; assay type: functional, cell-based; settings: HCT-15; procedure, shortened: as §1
[4] = Antineuroinflammatory activity against mouse BV2 cells assessed as inhibition of LPS-induced NO production treated with compound 30 mins and challenged with LPS for 24 hrs; settings: BV-2
[5] = Cytotoxicity against mouse BV2 cells by MTT assay; set-up: concentration or dose not given beside the values; settings: bv-2
[6] = tested on: SK-MEL-2; assay: Cytotoxicity against human SK-MEL-2 cells by sulforhodamine B bioassay; assay type: functional, cell-based

IC50 [4] [µM] | SMILES | IC50 [1] [µM] | IC50 [2] [µM] | IC50 [3] [µM] | Activity [5] [%] | IC50 [6] [µM]
 | O=C(/C=C\c1ccc(O)cc1)OC[C@H]1O[C@@H](O[C@@H]2CCCC[C@H]2O)[C@H](O)[C@@H](O)[C@@H]1O | > 10 | > 10 | > 10 |  | 
 | O=C(/C=C/c1ccc(O)cc1)OC[C@H]1O[C@@H](O[C@H]2CCCC[C@H]2O)[C@H](O)[C@@H](O)[C@@H]1O | > 10 | > 10 | > 10 |  | 
 | O=C(/C=C\c1ccc(O)cc1)OC[C@H]1O[C@@H](O[C@H]2CCCC[C@H]2O)[C@H](O)[C@@H](O)[C@@H]1O | > 10 | > 10 | > 10 |  | 
 | O=C(OC[C@H]1O[C@@H](O[C@@H]2CCCC[C@H]2O)[C@H](O)[C@@H](O)[C@@H]1O)c1ccc(O)cc1 | > 10 | > 10 | > 10 |  | 
14.8 | O=C(/C=C/c1ccc(O)cc1)OC[C@H]1O[C@@H](O[C@@H]2CCCC[C@H]2O)[C@H](O)[C@@H](O)[C@@H]1O | > 10 | > 10 | > 10 | 100.7 | 
 | O=C(/C=C/c1ccc(O)cc1)O[C@H]1[C@H](O[C@@H]2CCCC[C@@H]2O)O[C@H](CO)[C@@H](O)[C@@H]1O | > 10 | > 10 | > 10 |  | 
 | O=C(/C=C/c1ccc(O)cc1)O[C@H]1[C@H](O[C@H]2CCCC[C@H]2O)O[C@H](CO)[C@@H](O)[C@@H]1O | > 10 | > 10 | > 10 |  | 
6.6 | O=C(/C=C\c1ccc(O)cc1)O[C@H]1[C@H](O[C@@H]2CCCC[C@H]2O)O[C@H](CO)[C@@H](O)[C@@H]1O | > 10 | > 10 | > 10 | 102.5 | 
24.3 | CNC(=N)NCCC[C@H](N)C(=O)O [TILARGININE] |  |  |  | 99.8 | 
 | O=C(/C=C\c1ccc(O)cc1)O[C@@H]1[C@H](O[C@@H]2CCCC[C@@H]2O)O[C@H](CO)[C@@H](O)[C@H]1O | > 10 | > 10 | > 10 |  | 
18.1 | O=C(/C=C\c1ccc(O)cc1)O[C@@H]1[C@H](O[C@H]2CCCC[C@@H]2O)O[C@H](CO)[C@@H](O)[C@H]1O | > 10 | > 10 | > 10 | 96.2 | 
15.5 | O=C(/C=C/c1ccc(O)cc1)O[C@H]1[C@H](O[C@H]2CCCC[C@@H]2O)O[C@H](CO)[C@@H](O)[C@@H]1O | > 10 | > 10 | > 10 | 93.6 | 
20.5 | O=C(/C=C/c1ccc(O)cc1)O[C@H]1[C@H](O[C@@H]2CCCC[C@H]2O)O[C@H](CO)[C@@H](O)[C@@H]1O | > 10 | > 10 | > 10 | 107.2 | 
 | COc1cccc2c1C(=O)c1c(O)c3c(c(O)c1C2=O)C[C@@](O)(C(=O)CO)C[C@@H]3O[C@H]1C[C@H](N)[C@H](O)[C@H](C)O1 [DOXORUBICIN] | 0.0217 | 0.0014 | 0.108 |  | 0.0025
 | O=C(/C=C\c1ccc(O)cc1)O[C@H]1[C@H](O[C@H]2CCCC[C@H]2O)O[C@H](CO)[C@@H](O)[C@@H]1O | > 10 | > 10 | > 10 |  | 
